Measurements taken from ChEMBL document CHEMBL1649165, “Activity profile in vitro of micafungin against Spanish clinical isolates of common and emerging species of yeasts and molds” (2009).
In brackets after ≈: the same amount, converted by molar mass.

Tests used:
Assay type in all cases: functional
Nakaseomyces glabratus = assay: Antimicrobial activity against Candida glabrata by broth microdilution method
Procedure, shortened: (§1)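 Clinical isolates from human patients, tested by broth microdilution using the AFST-EUCAST reference procedure for fermentative yeasts. The MIC was read per that reference method.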

Saccharomyces cerevisiae = assay: Antimicrobial activity against Saccharomyces cerevisiae by broth microdilution method
Yarrowia lipolytica = assay: Antimicrobial activity against Yarrowia lipolytica by broth microdilution method
Aspergillus sydowii = assay: Antimicrobial activity against Aspergillus sydowii by broth microdilution method
Procedure, shortened: (§2)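 Clinical mould isolates, tested by broth microdilution using the AFST-EUCAST reference method for filamentous fungi. For echinocandins, the endpoint was the minimum effective concentration: the lowest drug concentration giving aberrant hyphal growth, read with an inverted microscope.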

Mucor = assay: Antimicrobial activity against Mucor spp.by broth microdilution method
Procedure, shortened: (§3)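 Filamentous fungus clinical isolates tested by the AFST-EUCAST reference broth microdilution method for moulds. For echinocandins, the endpoint was the minimum effective concentration: the lowest drug concentration giving aberrant hyphal growth, read with an inverted microscope.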

Aspergillus flavus = assay: Antimicrobial activity against Aspergillus flavus by broth microdilution method; procedure, shortened: as §2
Coprinellus domesticus = assay: Antimicrobial activity against Hormographiella verticillata by broth microdilution method; procedure, shortened: as §3
Trichosporon asahii = assay: Antimicrobial activity against Trichosporon asahii by broth microdilution method
Procedure, shortened: (§4)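 Nonfermentative yeast clinical isolates (Rhodotorula, Trichosporon) tested by broth microdilution. The EUCAST yeast recommendations were followed strictly, with one minor modification to improve growth. MIC was read as the endpoint.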

Trichoderma = assay: Antimicrobial activity against Trichoderma spp. by broth microdilution method; procedure, shortened: as §3
[Candida] inconspicua = Antimicrobial activity against Candida inconspicua by broth microdilution method; conditions: Pichia inconspicua; procedure, shortened: as §1
Fusarium proliferatum = assay: Antimicrobial activity against Fusarium proliferatum by broth microdilution method; procedure, shortened: as §2
Aspergillus terreus = assay: Antimicrobial activity against Aspergillus terreus by broth microdilution method; procedure, shortened: as §2
Fusarium reticulatum = assay: Antimicrobial activity against Fusarium reticulatum by broth microdilution method; procedure, shortened: as §3
Paecilomyces lilacinus = assay: Antimicrobial activity against Paecilomyces lilacinus by broth microdilution method; conditions: Purpureocillium lilacinum; procedure, shortened: as §3
[Candida] intermedia = Antimicrobial activity against Candida intermedia by broth microdilution method; conditions: Sungouiella intermedia; procedure, shortened: as §1
Alternaria alternata = assay: Antimicrobial activity against Alternaria alternata by broth microdilution method; procedure, shortened: as §2
[Candida] zeylanoides = Antimicrobial activity against Candida zeylanoides by broth microdilution method; conditions: Dujonia zeylanoides; procedure, shortened: as §1
Candida albicans = assay: Antimicrobial activity against Candida albicans by broth microdilution method; procedure, shortened: as §1
Aspergillus = assay: Antimicrobial activity against Aspergillus spp. by broth microdilution method; procedure, shortened: as §2
Trichosporon = assay: Antimicrobial activity against Trichosporon spp. by broth microdilution method; procedure, shortened: as §4
Scedosporium apiospermum = assay: Antimicrobial activity against Scedosporium apiospermum by broth microdilution method; procedure, shortened: as §3
Trichosporon dermatis = assay: Antimicrobial activity against Trichosporon dermatis by broth microdilution method; conditions: Cutaneotrichosporon dermatis; procedure, shortened: as §4
Diutina rugosa = assay: Antimicrobial activity against Candida rugosa by broth microdilution method; procedure, shortened: as §1
Paecilomyces variotii = assay: Antimicrobial activity against Paecilomyces variotii by broth microdilution method; procedure, shortened: as §3
Scytalidium hyalinum = assay: Antimicrobial activity against Scytalidium hyalinum by broth microdilution method; conditions: Neoscytalidium hyalinum; procedure, shortened: as §3
Naganishia albida = assay: Antimicrobial activity against Cryptococcus albidus by broth microdilution method
Procedure, shortened: (§5)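 Clinical isolates of nonfermentative yeasts, tested by broth microdilution following EUCAST recommendations. The only change from that method was a minor modification to improve growth.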

Kluyveromyces marxianus = assay: Antimicrobial activity against Candida kefyr by broth microdilution method; procedure, shortened: as §1
Magnusiomyces capitatus = assay: Antimicrobial activity against Dipodascus capitatus by broth microdilution method
Pichia norvegensis = assay: Antimicrobial activity against Candida norvegensis by broth microdilution method; procedure, shortened: as §1
Papiliotrema laurentii = assay: Antimicrobial activity against Cryptococcus laurentii by broth microdilution method; procedure, shortened: as §5
Aspergillus fumigatus = assay: Antimicrobial activity against Aspergillus fumigatus by broth microdilution method; procedure, shortened: as §2
Aspergillus sclerotiorum = assay: Antimicrobial activity against Aspergillus sclerotiorum by broth microdilution method; procedure, shortened: as §2
Penicillium = assay: Antimicrobial activity against Penicillium spp. by broth microdilution method; procedure, shortened: as §3
Aspergillus niger = assay: Antimicrobial activity against Aspergillus niger by broth microdilution method; procedure, shortened: as §2
Acremonium sp. = assay: Antimicrobial activity against Acremonium sp.by broth microdilution method; procedure, shortened: as §2
Trichosporon domesticum = assay: Antimicrobial activity against Trichosporon mycotoxinivorans by broth microdilution method; conditions: Apiotrichum domesticum
Procedure, shortened: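 Spanish human clinical isolates were tested as nonfermentative yeasts by broth microdilution. The method strictly followed the EUCAST recommendations, with a minor modification to improve growth, and the read-out was the MIC.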

Lecythophora hoffmannii = assay: Antimicrobial activity against Lecythophora hoffmannii by broth microdilution method; conditions: Coniochaeta hoffmannii; procedure, shortened: as §3
Wickerhamomyces anomalus = assay: Antimicrobial activity against Candida pelliculosa by broth microdilution method; conditions: Hansenula anomala; procedure, shortened: as §1
Trichosporon jirovecii = assay: Antimicrobial activity against Trichosporon jirovecii by broth microdilution method; conditions: Cutaneotrichosporon jirovecii; procedure, shortened: as §4
Fusarium verticillioides = assay: Antimicrobial activity against Fusarium verticillioides by broth microdilution method; procedure, shortened: as §3
Torulaspora delbrueckii = assay: Antimicrobial activity against Candida coliculosa by broth microdilution method; procedure, shortened: as §1
Fennellia nivea = assay: Antimicrobial activity against Aspergillus niveus by broth microdilution method; procedure, shortened: as §2
Aspergillus ochraceus = assay: Antimicrobial activity against Aspergillus ochraceus by broth microdilution method; procedure, shortened: as §2
Candida tropicalis = assay: Antimicrobial activity against Candida tropicalis by broth microdilution method; procedure, shortened: as §1

SMILES: C[C@@H]1[C@H](O)[C@@H](C)/C=C/C=C/C=C/C=C/C=C/C=C/C=C/[C@H](O[C@@H]2O[C@H](C)[C@@H](O)[C@H](N)[C@@H]2O)C[C@@H]2O[C@](O)(C[C@@H](O)C[C@@H](O)[C@H](O)CC[C@@H](O)C[C@@H](O)CC(=O)O[C@H]1C)C[C@H](O)[C@H]2C(=O)O [AMPHOTERICIN B]
- MIC50 (Nakaseomyces glabratus): 0.12 µg/mL (≈ 0.13 µM)
- MIC90 (Nakaseomyces glabratus): 0.25 µg/mL (≈ 0.271 µM)
- MIC50 (Saccharomyces cerevisiae): 0.12 µg/mL (≈ 0.13 µM)
- MIC90 (Saccharomyces cerevisiae): 0.25 µg/mL (≈ 0.271 µM)
- MIC50 (Yarrowia lipolytica): 0.5 µg/mL (≈ 0.541 µM)
- MIC90 (Yarrowia lipolytica): 0.5 µg/mL (≈ 0.541 µM)
- MIC50 (Aspergillus sydowii): 1 µg/mL (≈ 1.08 µM)
- MIC90 (Aspergillus sydowii): 2 µg/mL (≈ 2.16 µM)
- MIC50 (Mucor): 0.12 µg/mL (≈ 0.13 µM)
- MIC90 (Mucor): 1 µg/mL (≈ 1.08 µM)
- MIC50 (Aspergillus flavus): 1 µg/mL (≈ 1.08 µM)
- MIC90 (Aspergillus flavus): 2 µg/mL (≈ 2.16 µM)
- MIC50 (Coprinellus domesticus): 0.5 µg/mL (≈ 0.541 µM)
- MIC90 (Coprinellus domesticus): > 16 µg/mL
- MIC50 (Trichosporon asahii): 8 µg/mL (≈ 8.66 µM)
- MIC90 (Trichosporon asahii): > 16 µg/mL
- MIC50 (Trichoderma): 0.5 µg/mL (≈ 0.541 µM)
- MIC90 (Trichoderma): > 16 µg/mL
- MIC50 ([Candida] inconspicua): 0.12 µg/mL (≈ 0.13 µM)
- MIC90 ([Candida] inconspicua): 1 µg/mL (≈ 1.08 µM)
- MIC50 (Fusarium proliferatum): 2 µg/mL (≈ 2.16 µM)
- MIC90 (Fusarium proliferatum): 4 µg/mL (≈ 4.33 µM)
- MIC50 (Aspergillus terreus): 1 µg/mL (≈ 1.08 µM)
- MIC90 (Aspergillus terreus): 4 µg/mL (≈ 4.33 µM)
- MIC50 (Fusarium reticulatum): 0.5 µg/mL (≈ 0.541 µM)
- MIC90 (Fusarium reticulatum): > 16 µg/mL
- MIC50 (Paecilomyces lilacinus): > 16 µg/mL
- MIC90 (Paecilomyces lilacinus): > 16 µg/mL
- MIC50 ([Candida] intermedia): 0.12 µg/mL (≈ 0.13 µM)
- MIC90 ([Candida] intermedia): 1 µg/mL (≈ 1.08 µM)
- MIC50 (Alternaria alternata): 0.5 µg/mL (≈ 0.541 µM)
- MIC90 (Alternaria alternata): > 16 µg/mL
- MIC50 ([Candida] zeylanoides): 0.12 µg/mL (≈ 0.13 µM)
- MIC90 ([Candida] zeylanoides): 1 µg/mL (≈ 1.08 µM)
- MIC50 (Candida albicans): 0.06 µg/mL (≈ 0.0649 µM)
- MIC90 (Candida albicans): 0.12 µg/mL (≈ 0.13 µM)
- MIC50 (Aspergillus): 0.5 µg/mL (≈ 0.541 µM)
- MIC90 (Aspergillus): > 16 µg/mL
- MIC50 (Trichosporon): 0.5 µg/mL (≈ 0.541 µM)
- MIC90 (Trichosporon): 8 µg/mL (≈ 8.66 µM)
- MIC50 (Scedosporium apiospermum): 4 µg/mL (≈ 4.33 µM)
- MIC90 (Scedosporium apiospermum): > 16 µg/mL
- MIC50 (Trichosporon dermatis): 0.5 µg/mL (≈ 0.541 µM)
- MIC90 (Trichosporon dermatis): 8 µg/mL (≈ 8.66 µM)
- MIC50 (Diutina rugosa): 0.12 µg/mL (≈ 0.13 µM)
- MIC90 (Diutina rugosa): 1 µg/mL (≈ 1.08 µM)
- MIC50 (Paecilomyces variotii): 0.03 µg/mL (≈ 0.0325 µM)
- MIC90 (Paecilomyces variotii): 0.5 µg/mL (≈ 0.541 µM)
- MIC50 (Scytalidium hyalinum): 0.25 µg/mL (≈ 0.271 µM)
- MIC90 (Scytalidium hyalinum): 1 µg/mL (≈ 1.08 µM)
- MIC50 (Naganishia albida): 0.5 µg/mL (≈ 0.541 µM)
- MIC90 (Naganishia albida): 8 µg/mL (≈ 8.66 µM)
- MIC50 (Kluyveromyces marxianus): 0.25 µg/mL (≈ 0.271 µM)
- MIC90 (Kluyveromyces marxianus): 0.5 µg/mL (≈ 0.541 µM)
- MIC50 (Magnusiomyces capitatus): 0.5 µg/mL (≈ 0.541 µM)
- MIC90 (Magnusiomyces capitatus): 0.5 µg/mL (≈ 0.541 µM)
- MIC50 (Pichia norvegensis): 0.12 µg/mL (≈ 0.13 µM)
- MIC90 (Pichia norvegensis): 1 µg/mL (≈ 1.08 µM)
- MIC50 (Papiliotrema laurentii): 0.5 µg/mL (≈ 0.541 µM)
- MIC90 (Papiliotrema laurentii): 8 µg/mL (≈ 8.66 µM)
- MIC50 (Aspergillus fumigatus): 0.25 µg/mL (≈ 0.271 µM)
- MIC90 (Aspergillus fumigatus): 0.5 µg/mL (≈ 0.541 µM)
- MIC50 (Aspergillus sclerotiorum): 0.5 µg/mL (≈ 0.541 µM)
- MIC90 (Aspergillus sclerotiorum): > 16 µg/mL
- MIC50 (Penicillium): 0.5 µg/mL (≈ 0.541 µM)
- MIC90 (Penicillium): 2 µg/mL (≈ 2.16 µM)
- MIC50 (Aspergillus niger): 0.25 µg/mL (≈ 0.271 µM)
- MIC90 (Aspergillus niger): 0.25 µg/mL (≈ 0.271 µM)
- MIC50 (Acremonium sp.): 4 µg/mL (≈ 4.33 µM)
- MIC90 (Acremonium sp.): > 16 µg/mL
- MIC50 (Trichosporon domesticum): 0.5 µg/mL (≈ 0.541 µM)
- MIC90 (Trichosporon domesticum): 8 µg/mL (≈ 8.66 µM)
- MIC50 (Lecythophora hoffmannii): 0.25 µg/mL (≈ 0.271 µM)
- MIC90 (Lecythophora hoffmannii): 1 µg/mL (≈ 1.08 µM)
- MIC50 (Wickerhamomyces anomalus): 0.12 µg/mL (≈ 0.13 µM)
- MIC90 (Wickerhamomyces anomalus): 1 µg/mL (≈ 1.08 µM)
- MIC50 (Trichosporon jirovecii): 0.5 µg/mL (≈ 0.541 µM)
- MIC90 (Trichosporon jirovecii): 8 µg/mL (≈ 8.66 µM)
- MIC50 (Fusarium verticillioides): 2 µg/mL (≈ 2.16 µM)
- MIC90 (Fusarium verticillioides): 4 µg/mL (≈ 4.33 µM)
- MIC50 (Torulaspora delbrueckii): 0.12 µg/mL (≈ 0.13 µM)
- MIC90 (Torulaspora delbrueckii): 1 µg/mL (≈ 1.08 µM)
- MIC50 (Fennellia nivea): 0.5 µg/mL (≈ 0.541 µM)
- MIC90 (Fennellia nivea): > 16 µg/mL
- MIC50 (Aspergillus ochraceus): 0.5 µg/mL (≈ 0.541 µM)
- MIC90 (Aspergillus ochraceus): > 16 µg/mL
- MIC50 (Candida tropicalis): 0.12 µg/mL (≈ 0.13 µM)
- MIC90 (Candida tropicalis): 0.25 µg/mL (≈ 0.271 µM)
